Test results reported in article PMC3858840 (Journal of molecular biology, 2013).

Assays:
[1] = test system: TMR-CLS/POPC/POPS liposome; format: binding, human; settings: added alone, before moesin-FERM; 15% POPS/85% POPC; 0.3 mM CaCl2; 575 nm
Method in brief: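 TMR-CLS was extruded (400-nm filter) into 15% POPS/85% POPC liposomes at 1:1000 peptide:lipid and diluted to about 5 nM in 50 mM Tris–HCl, 150 mM NaCl, 0.3 mM CaCl₂, pH 7.4. Additions carried 5 nM liposome. First 3 µM Ca/CaM, then moesin-FERM (400 nM, then 100 nM steps). TMR emission was recorded continuously at 575 nm (excitation 542 nm).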

CaM (calmodulin) = assay: Direct interaction between moesin-FERM and CaM; format: binding; settings: up to 10 µM moesin-FERM; 0.3 mM CaCl2; ex 340 nm

B1: moesin-FERM: FERM domain of human moesin (residues 1–346), recombinant (protein)
chain: MPKTISVRVTTMDAELEFAIQPNTTGKQLFDQVVKTIGLREVWFFGLQYQDTKGFSTWLKLNKKVTAQDVRKESPLLFKFRAKFYPEDVSEELIQDITQRLFFLQVKEGILNDDIYCPPETAVLLASYAVQSKYGDFNKEVHKSGYLAGDKLLPQRVLEQHKLNKDQWEERIQVWHEEHRGMLREDAVLEYLKIAQDLEMYGVNYFSIKNKKGSELWLGVDALGLNIYEQNDRLTPKIGFPWSEIRNISFNDKKFVIKPIDKKAPDFVFYAPRLRINKRILALCMGNHELYMRRRKPDTIEVQQMKAQAREEKHQKQMERAMLENEKKKREMAEKEKEKIEREKEE
change in TMR fluorescence of TMR-CLS/POPS liposome on addition [1]: decrease of TMR fluorescence emission | change in IAEDANS fluorescence emission of IAEDANS-CaM (CaM (calmodulin)): little change in the IAEDANS fluorescence emission
